Hits are enriched below; roughly 2.6% of the tested compounds scored in any of these assays.
T cell HTS: T cell immune modulation candidate; 0.068% of 330,000 active; response (vesicle binding), % at 7 µM; 2C CD8+ T cell-vesicle binding, flow cytometry; hits give low values;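 active = response, share of CD8 T cells binding vesicles, and their 90th percentile fluorescence all below set limits, cut at about 80% in these data, passing the limit was not always enough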;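 also: values below 100% mean blocked vesicle binding to the CD8+ T cells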
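Material: murine 2C transgenic CD8+ T lymphocytes / Also added: QL9-peptide-loaded Drosophila micro-vesicles bearing Ld, ICAM-1 and B7-1 / Schedule: binding step 1.5 h, 37 °C, antibody labelling 20 min, ice / Signal: flow cytometry, PE anti-B7-1 (FL2) versus Alexa647 anti-CD8 (FL8), PFA-fixed / Evaluation: percent CD8+ FL2 mean versus row control / Benchmarks: naked versus QL9-loaded vesicles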
Rin1-Abl PPI inh: human Rin1-Abl interaction inhibition; P00519+Q13671; TR-FRET Rin1/Abl binding, biochemical; inhibition, % at 7.35 µM; 0.4% of 360,000 active; in the data active = inhibition above about 5%, passing the limit was not always enough
Myeloid diff 2: compounds promoting myeloid differentiation; 1% of 360,000 active; AID 624256; calls only at 10 µM; ER-HoxA9 myeloid progenitors, lysozyme-GFP differentiation, flow cytometry;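 active = normalized GFP-positive differentiation at or above the plate's own cutoff, the solvent-only control mean plus 3 SD; inconclusive = no clear call, values can overlap the other calls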;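 also: cells exposed to compound for four days before flow analysis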
GRK2 aptamer HTS: inhibitors of human GRK2 displacing RNA aptamer; P25098; bead flow cytometry, FAM-aptamer displacement from GRK2; inhibition of aptamer binding, % at 10 µM; 0.59% of 330,000 active;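 active = inhibition of aptamer binding above 40%, roughly 3 SD of noise, on plates passing a quality check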;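 also: median bead fluorescence of bound FAM aptamer so fluorescent compounds give negative values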
Target sequence (P25098 whole entry, looked up): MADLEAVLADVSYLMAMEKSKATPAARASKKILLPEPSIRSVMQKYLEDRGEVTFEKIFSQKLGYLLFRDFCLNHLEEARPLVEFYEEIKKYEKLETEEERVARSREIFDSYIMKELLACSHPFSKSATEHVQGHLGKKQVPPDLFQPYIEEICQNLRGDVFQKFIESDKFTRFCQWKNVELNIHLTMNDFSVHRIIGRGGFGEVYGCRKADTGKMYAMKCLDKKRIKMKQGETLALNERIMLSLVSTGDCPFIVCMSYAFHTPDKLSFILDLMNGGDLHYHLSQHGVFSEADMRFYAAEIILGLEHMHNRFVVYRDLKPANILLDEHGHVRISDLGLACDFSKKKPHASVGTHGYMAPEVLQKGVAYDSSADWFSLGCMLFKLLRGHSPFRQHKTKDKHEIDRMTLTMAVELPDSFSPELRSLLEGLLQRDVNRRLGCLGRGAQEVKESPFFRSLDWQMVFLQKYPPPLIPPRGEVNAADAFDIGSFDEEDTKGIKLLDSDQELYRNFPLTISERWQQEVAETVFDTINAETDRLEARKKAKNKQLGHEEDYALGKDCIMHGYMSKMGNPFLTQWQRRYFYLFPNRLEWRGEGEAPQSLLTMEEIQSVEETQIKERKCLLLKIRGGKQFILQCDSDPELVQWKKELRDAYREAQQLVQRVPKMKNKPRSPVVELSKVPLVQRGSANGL
SKN-1 inh: inhibitors of C. elegans SKN-1. 0.49% of 360,000 active. inhibition, % at 21.8 µM. C. elegans VP596 Pgst-4::GFP/RFP ratio, acrylamide-induced, 24 h;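 active = interference check ratio from 0.5 to 1.5 plus GFP to RFP signal ratio inhibition reaching or exceeding a fixed threshold, cut at about 30% in these data, passing the limit was not always enough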
Rce1 inhib: yeast Ras-converting enzyme inhibition; Q03530; yeast membranes, quenched prenylated peptide cleavage fluorescence; calls only; 0.27% of 290,000 active; AID 2563;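 active = fall in fluorescence gain of 50% or more versus controls, with final raw signal at or below 3038400; inconclusive = same 50% fall but final raw signal above 3038400; inactive = fall in fluorescence gain under 50%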;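 also: plate controls were neutral control wells for no effect and wells lacking membranes for full effect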
GRK2 CP1: human GRK2 inhibition confirmation, cherry pick 1; AID 504451; 4% of 2,000 active; aptamer displacement, % at 10 µM; shares compounds with GRK2 aptamer HTS; bead-bound GRK2, FAM-aptamer displacement, flow cytometry;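 active = aptamer displacement above 40%, near three times the noise of non-fluorescent compounds, on plates passing quality checks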;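 also: negative values mostly reflect intrinsic compound fluorescence rather than true enhancement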
Aptamer quench SP: quenches fluorescent RNA aptamer, GRK2 hit artifact | 2,000 tested, under 10 active | shares compounds with GRK2 aptamer HTS | Carboxyfluorescein RNA aptamer on beads, flow cytometry quenching; hits give low values | AID 504580 | fluorescence response (% of DMSO), % at 10 µM;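 active = compounds that quench the bead-bound fluorescent RNA probe, cutting fluorescence to under half of the solvent control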;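 also: counterscreen run without GRK2 so only probe quenching by compound is measured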
An asterisk follows results filed as active; i = inactive; u = inconclusive; x = not tested or not shown.

SMILES | T cell HTS | Rin1-Abl PPI inh | Myeloid diff 2 | GRK2 aptamer HTS | SKN-1 inh | Rce1 inhib | GRK2 CP1 | Aptamer quench SP
c1ccc(NCc2cccnc2)cc1 | 189.1 | 3.9 | i | 1.0 | -0.5 | x | x | x
Cc1ccc(NC(=S)N2CCC(c3nc4ccccc4s3)CC2)cc1 | 263.2 | 1.2 | i | 64.0* | 12.5 | x | -5.7 | 105.0
Cc1cc(C)c(C)c(S(=O)(=O)N2C(=S)NC(=O)C2C(C)C)c1C (centres undefined) | 430.3 | 0.6 | i | 0.0 | 10.5 | x | x | x
CC(Oc1cccc(Cl)c1)C(=O)Nc1cc(S(=O)(=O)N2CCCCC2)ccc1N1CCOCC1 (centres undefined) | 317.8 | -0.3 | i | 1.0 | -2.3 | i | x | x
NC(=S)N1OC[C@@H]2COc3ccc4ccccc4c3[C@@H]21 | 48.7 | 3.6 | i | 65.0* | 6.2 | i | 1.2 | 94.5
O=C(NC1CCCCC1)c1cc(S(=O)(=O)N2CCCCC2)ccc1N1CCOCC1 | 259.9 | 2.8 | i | 42.0* | -6.2 | x | -2.4 | 101.6
C[C@H]1CN([C@@H](C)CO)C(=O)CCCn2nncc2CO[C@@H]1CN(C)C(=O)Nc1cccc2ccccc12 | x | -4.1 | i | x | 10.3 | x | x | x
Cc1ccc(N(CC(O)Cn2c3ccccc3c3ccccc32)S(C)(=O)=O)cc1 (centres undefined) | 330.7 | 3.3 | i | 54.0* | 21.8 | i | -0.7 | 101.5
Cc1noc(C)c1COc1cccc(C(=O)NCc2ccccc2Cl)c1 | 148.1 | -4.9 | i | 1.0 | 6.7 | i | 2.1 | 94.4
COc1ccc2sc(-c3ccc(S(C)(=O)=O)cc3)c(-c3ccc(SC)cc3)c2c1 | 748.9 | 3.9 | i | 0.0 | 2.6 | x | x | x
Cc1cccc(C(=O)N2CCC(=O)N([C@H](COCc3cccc(C(F)(F)F)c3)Cc3ccccc3)CC2)c1 | x | x | i | x | 19.0 | x | x | x
CN(Cc1ccccc1)C(=O)c1ccc(NC(=O)Cc2cccc(NC(=O)C3CCN(C(=O)C4CC4)CC3)c2)cc1 | 102.1 | -1.5 | i | 0.0 | -22.8 | x | x | x
O=C(O)c1cccc(-c2ccc3c(c2)OCO3)c1 | 163.2 | -4.5 | i | 0.0 | 18.1 | i | x | x
Cc1cc2c(c(=O)n1C1CC1)C(c1cccc(Cl)c1)C(C#N)=C(N)O2 (centres undefined) | 556.0 | 3.0 | i | 93.0* | -0.8 | i | 3.1 | 100.2
C(#CC1CCCCC1)c1ccc2c(c1)COc1c3ccccc3nn1-2 | 292.9 | 0.4 | i | 0.0 | -0.2 | i | x | x
COc1cccc(OC)c1C(=O)n1nc(C)cc1C | 240.3 | 2.6 | i | 15.0 | -13.4 | i | -1.6 | 101.8
Cc1cccc(C)c1NC(=O)COC(=O)CNC(=O)C1CCCCC1 | 342.3 | 3.4 | i | 95.0* | 12.4 | x | -0.3 | 97.9
COC(=O)C1=C(C)NC(C)=C(C(=O)OC)C1C(=O)OCC(=O)Nc1ccc(C(C)=O)cc1 | 447.2 | 0.7 | i | 75.0* | -5.6 | i | 24.9 | 93.4
CN(C)CCNC(=O)C(=O)Nc1ccc2c(c1)N(S(=O)(=O)c1cccs1)CCC2 | 260.2 | -3.4 | i | 0.0 | 8.1 | i | x | x
COc1ccc(C2C(C(C)=O)=C(C)N=c3s/c(=C/c4ccc5c(c4)OCO5)c(=O)n32)cc1 (centres undefined) | x | x | x | x | x | i | x | x
Cc1cccc(C)c1NC(=O)CN1C(=O)N(C)Cc2ccccc21 | 457.1 | 0.1 | i | 0.0 | 3.7 | x | x | x
CCCCNC(=O)c1ccccc1SCC(=O)NC1CCCCCCC1 | 0.0 | 2.4 | i | 61.0* | -7.7 | x | -17.9 | 96.4
COc1ccc(S(=O)(=O)NNC(=O)Nc2ccc(C)cc2C)c(OC)c1 | 94.7 | 2.6 | i | 25.0 | -10.0 | i | x | x
Cc1ccc(-c2noc(CSc3nnc(-c4ccncc4)n3-c3ccc(C)cc3)n2)cc1 | 265.4 | 2.4 | i | 99.0* | 1.7 | i | -1.3 | 95.5
N#Cc1ccc(-c2cccs2)nc1SCc1cccnc1 | 169.5 | 1.3 | u | 4.0 | 9.3 | i | x | x

High-throughput results from PubChem.
